Experimental data published in paper PMC6860364 (British journal of haematology, 2017).

Experiments:
[1] = Blood pharmacokinetics of MRZ in RRMM patients, Cycle 1 Day 8, non-compartmental; format: in vivo; settings: human, iv
How it was run: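 Relapsed/refractory myeloma patients got the test compound at 0·3–0·5 mg/m² as a 2-h IV infusion on days 1, 4, 8 and 11 of 28-day cycles, with pomalidomide and oral dexamethasone. Saline hydration ran 1 h before and 2 h after infusion. Blood was sampled on Cycle 1 Day 8 pre-dose, at 40, 80 and 120 min into infusion, and 2–90 min after its end.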

[2] = tested on: CT-L, T-L and C-L catalytic activities of the proteasome; test: Pharmacodynamics: proteasome activity in packed whole blood; format: in vivo, human; settings: 0·4 and 0·5 mg/m^2 MRZ, study dosing schedule
[3] = historical studies; ref Harrison et al, 2016; cited from earlier work
[4] = preclinical studies; ref Di et al, 2016; cited from earlier work

C[C@@]12OC(=O)[C@]1([C@@H](O)[C@@H]1C=CCCC1)NC(=O)[C@@H]2CCCl [MRZ, Marizomib]
Vd [1]: 41 to 86 L | clearance [1]: 4200 to 9400 mL/min | proteasome subunit inhibition in PWB [2]: Partial or complete proteasome subunit inhibition in PWB was achieved | half-life [3]: 6 to 10 min | ability to cross the blood brain barrier (BBB) [4]: crosses the BBB
